# Experimental data from ChEMBL document CHEMBL3112486, “Novel class of benzoic acid ester derivatives as potent PDE4 inhibitors for inhaled administration in the treatment of respiratory diseases” (J Med Chem, 2014).
# pIC50: −log10 of the molar value. The source made the active and inactive calls. The rule behind the calls is not given here.
# Experiments:
# [1] = target: cGMP-specific 3',5'-cyclic phosphodiesterase PDE5 (Homo sapiens) (UniProt O76074); test: Inhibition of human platelet PDE5 at 10 uM
# Phosphodiesterase 3 [2] = target: T1, Phosphodiesterase 3 (Homo sapiens, UniProt Q14432+Q13370); test: Inhibition of human platelet PDE3 at 10 uM
# Phosphodiesterase 4 [3] = target: T2, Phosphodiesterase 4 (Homo sapiens, UniProt P27815+Q08499+Q07343+Q08493); test: Inhibition of PDE4 isolated from human U937 cells assessed as […] by LANCE assay; format: cell-free; settings: u-937
# [4] = target: T3, cGMP-dependent 3',5'-cyclic phosphodiesterase (Homo sapiens, UniProt O00408); test: Inhibition of human platelet PDE2 at 10 uM
# T3 sequence (O00408 whole entry): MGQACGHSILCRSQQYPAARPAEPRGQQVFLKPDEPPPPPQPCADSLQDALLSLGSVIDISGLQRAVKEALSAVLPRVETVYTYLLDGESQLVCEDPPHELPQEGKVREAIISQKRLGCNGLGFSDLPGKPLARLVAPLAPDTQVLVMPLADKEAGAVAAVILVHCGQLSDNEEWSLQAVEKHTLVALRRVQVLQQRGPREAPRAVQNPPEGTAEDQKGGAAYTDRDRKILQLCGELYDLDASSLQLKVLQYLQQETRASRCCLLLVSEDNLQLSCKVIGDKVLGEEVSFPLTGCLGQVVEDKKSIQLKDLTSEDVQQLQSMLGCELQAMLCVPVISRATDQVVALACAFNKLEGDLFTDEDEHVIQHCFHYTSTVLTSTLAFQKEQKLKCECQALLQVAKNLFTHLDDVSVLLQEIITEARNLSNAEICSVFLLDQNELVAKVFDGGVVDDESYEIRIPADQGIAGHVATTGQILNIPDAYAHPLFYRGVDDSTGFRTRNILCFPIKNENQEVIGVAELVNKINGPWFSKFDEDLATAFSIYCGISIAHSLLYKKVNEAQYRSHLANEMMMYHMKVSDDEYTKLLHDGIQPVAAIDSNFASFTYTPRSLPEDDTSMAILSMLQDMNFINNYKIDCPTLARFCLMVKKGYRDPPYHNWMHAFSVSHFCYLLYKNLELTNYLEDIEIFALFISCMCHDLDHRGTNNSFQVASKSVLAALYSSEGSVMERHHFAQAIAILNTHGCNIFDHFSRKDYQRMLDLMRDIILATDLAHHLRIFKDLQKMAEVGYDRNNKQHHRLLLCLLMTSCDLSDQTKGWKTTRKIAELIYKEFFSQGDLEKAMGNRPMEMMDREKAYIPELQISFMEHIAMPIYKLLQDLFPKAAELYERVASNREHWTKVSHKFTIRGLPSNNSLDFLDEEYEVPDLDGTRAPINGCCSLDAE
# [5] = Apparent permeability across human Caco2 cells at 10 uM after 2 hrs by LC-MS/MS analysis; format: ADME, cell-based; settings: Caco-2
# Procedure, shortened: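 Caco-2 cells cultured 24 h, then switched to enterocyte differentiation medium for 3 days to form monolayers. Test compound 10 μM in DMEM (1% DMSO) added apically; apical pH 6.5, basolateral pH 7.4. After 2 h at 37 °C, apical, basolateral and starting solutions quantified by LC−MS/MS. Papp (nm/s) = flux/initial donor concentration; caffeine and cimetidine run as references.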
# U-937 [6] = test: Selectivity ratio of IC50 for bovine brain PDE1 to IC50 for PDE4 isolated from human U937 cells; format: cell-based
# Procedure, shortened: (§1)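 PDE1 from bovine brain, PDE6 from bovine retina, PDE2/3/5 from human platelets. Each was tested in a radiometric two-step assay at five concentrations, in duplicate, starting at 30 μM with 1:10 serial dilution and 1% DMSO. […] Ratio = PDEx IC50 / PDE4 IC50.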
# Phosphodiesterase 3 [7] = target: T1, Phosphodiesterase 3; test: Inhibition of human platelet PDE3
# Procedure, shortened: (§2)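 Radiometric two-step assay (modified Thompson–Appleman). PDE1 from bovine brain; PDE2, PDE3, PDE5 from human platelets; PDE6 from bovine retina. Compound tested in duplicate at five concentrations, starting at 30 μM with 1:10 serial dilution, 1% final DMSO.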
# [8] = Plasma protein binding in rat at 5 uM after 5 hrs by LC-MS/MS analysis; format: ADME, cell-free; settings: read-out: PPB (converted)
# Procedure, shortened: (§3)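 Equilibrium dialysis: plasma spiked at 5 μM (from 500 μM stock) dialysed against phosphate buffer pH 7.4 for 5 h at 37 °C with slow rotation. Samples extracted with ACN/MeOH containing verapamil internal standard, centrifuged, and analysed by LC−MS/MS.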
# [9] = Half life in rat lung slices at 1 uM after 2 hrs by LC-MS/MS analysis; format: ADME, tissue-based
# Procedure, shortened: (§4)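 Fresh lung slices preincubated 1 h at 37 °C under 95% O2/5% CO2 in DMEM/F12 with 10% FCS, then incubated with compound at 1 μM in MEM-Earle without phenol red for up to 2 h. Three replicates for human slices, four for rat. Compound measured by LC−MS/MS at 0, 20, 40, 60, 90, 120 min; testosterone (n = 2) checked slice viability.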
# Phosphodiesterase 4 [10] = target: T2, Phosphodiesterase 4; test: Inhibition of PDE4 activity in human PBMC assessed as inhibition of LPS-induced TNFalpha release after 18 hrs by ELISA
# Procedure, shortened: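 Human PBMCs plated at 10^5 cells/well in RPMI 1640 without phenol red plus 10% FBS, at 37 °C, 5% CO2. Compound added at 10^-15 to 10^-6 M (final DMSO 0.2%), with E. coli LPS at 3 ng/mL final, for 18 h. TNFα in supernatant measured by paired-antibody ELISA. IC50 from four-parameter logistic nonlinear regression, reported with 95% confidence intervals.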
# Cavia porcellus [11] = test: Inhibition of ovalbumin-induced lung eosinophilia in Dunkin-Hartley guinea pig at 0.01 umol/kg administered intratracheally 2 hrs before ovalbumin challenge; format: functional; settings: inhaled or nasal
# Procedure, shortened: (§5)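 Sensitized guinea pigs challenged on day 20 after first sensitization with a 1 h aerosol of OVA (10 μg/mL in saline); sham group received saline aerosol. Compound given intratracheally as a dry powder formulation 2 h or 24 h before challenge. Read-out was airway/lung eosinophil influx.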
# U-937 [12] = test: Selectivity ratio of IC50 for human platelet PDE2 to IC50 for PDE4 isolated from human U937 cells; format: cell-based
# Procedure, shortened: as §1
# [13] = Half life in rat lung S9 fraction; format: ADME, tissue-based
# Procedure, shortened: (§6)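 Lung S9 fraction (0.5 mg protein/mL) incubated in duplicate with compound at 1 μM in Dulbecco's buffer pH 7.4, 37 °C, with 1 mM NADPH. Samples taken at 0, 15, 30, 60 min and quenched in ice-cold acetonitrile; unchanged compound measured by LC−MS/MS. Controls were no-NADPH and buffer-only incubations; 7-ethoxyresorufin 1 μM served as phase I positive control.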
# [14] = target: T3, cGMP-dependent 3',5'-cyclic phosphodiesterase; test: Inhibition of human platelet PDE2
# Procedure, shortened: as §2
# [15] = Plasma protein binding in human at 5 uM after 5 hrs by LC-MS/MS analysis; format: ADME, cell-free; settings: read-out: PPB (converted)
# Procedure, shortened: as §3
# [16] = target: 3',5'-cyclic-AMP phosphodiesterase 4D (Homo sapiens) (UniProt Q08499); settings: Sf9
# Sequence of 3',5'-cyclic-AMP phosphodiesterase 4D (Homo sapiens) (Q08499 whole entry): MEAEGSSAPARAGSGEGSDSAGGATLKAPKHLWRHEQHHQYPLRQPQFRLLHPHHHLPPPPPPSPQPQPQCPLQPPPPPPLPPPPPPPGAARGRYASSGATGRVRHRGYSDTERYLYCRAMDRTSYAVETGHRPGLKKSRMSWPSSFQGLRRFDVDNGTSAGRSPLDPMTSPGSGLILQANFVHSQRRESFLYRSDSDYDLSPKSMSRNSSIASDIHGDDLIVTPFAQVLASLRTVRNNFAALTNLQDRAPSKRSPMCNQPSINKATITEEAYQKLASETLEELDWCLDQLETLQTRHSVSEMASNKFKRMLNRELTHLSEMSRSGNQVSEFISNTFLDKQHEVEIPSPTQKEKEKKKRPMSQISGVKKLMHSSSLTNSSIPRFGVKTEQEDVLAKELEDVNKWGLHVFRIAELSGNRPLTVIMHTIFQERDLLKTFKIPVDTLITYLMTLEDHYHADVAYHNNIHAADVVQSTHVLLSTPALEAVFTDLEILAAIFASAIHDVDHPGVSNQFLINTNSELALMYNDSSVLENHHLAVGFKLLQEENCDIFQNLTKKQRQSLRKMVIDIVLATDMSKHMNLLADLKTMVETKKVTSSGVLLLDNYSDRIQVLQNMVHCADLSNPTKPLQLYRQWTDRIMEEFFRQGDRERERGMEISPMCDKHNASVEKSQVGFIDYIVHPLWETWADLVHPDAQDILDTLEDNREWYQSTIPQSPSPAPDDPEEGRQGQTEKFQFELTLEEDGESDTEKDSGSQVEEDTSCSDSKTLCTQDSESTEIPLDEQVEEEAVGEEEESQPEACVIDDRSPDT
# [17] = n-Octanol-buffer partition coefficient, log D of the compound at pH 7.4 by shake-flask method
# U-937 [18] = test: Selectivity ratio of IC50 for bovine retina PDE6 to IC50 for PDE4 isolated from human U937 cells; format: cell-based
# Procedure, shortened: as §1
# [19] = Permeability across apical to basolateral side in human Calu3 cells at 1.5 to 7 uM up to 120 mins by LC-MS/MS analysis; format: ADME, cell-based; settings: calu-3, 2 h
# Procedure, shortened: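 Calu-3 cells grown on Transwell filters in MEM at 37 °C, 5% CO2, for 3 days plus a further 11–27 days until confluent. Compound added apically at 1.5, 3.5 and 7 μM. Receiver compartment sampled at 0, 30, 60, 90, 120 min; quantified by LC−MS/MS.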
# Cavia porcellus [20] = test: Inhibition of ovalbumin-induced lung eosinophilia in Dunkin-Hartley guinea pig at 0.1 umol/kg administered intratracheally 2 hrs before ovalbumin challenge; format: functional; settings: inhaled or nasal
# Procedure, shortened: as §5
# Cavia porcellus [21] = test: Inhibition of ovalbumin-induced lung eosinophilia in Dunkin-Hartley guinea pig at 3 umol/kg administered intratracheally 2 hrs before ovalbumin challenge; format: functional; settings: inhaled or nasal
# Procedure, shortened: as §5
# [22] = Metabolic stability in lung parenchyma of COPD patients under hydrolytic/proteolytic condition; format: ADME, tissue-based; settings: human
# [23] = Metabolic stability in rat lung S9 fraction assessed as compound remaining at 1 uM after 1 hr by LC-MS/MS analysis; format: ADME; settings: read-out: Stability
# Procedure, shortened: as §6
# Cavia porcellus [24] = test: Inhibition of ovalbumin-induced lung eosinophilia in Dunkin-Hartley guinea pig administered intratracheally 2 hrs before ovalbumin challenge; format: functional
# Procedure, shortened: as §5
# [25] = Half life in human lung S9 fraction; format: ADME, tissue-based
# Procedure, shortened: as §6
# U-937 [26] = test: Selectivity ratio of IC50 for human platelet PDE5 to IC50 for PDE4 isolated from human U937 cells; format: cell-based
# Procedure, shortened: as §1
# [27] = Inhibition of bovine retina PDE6; set-up: species or system Bos taurus
# Procedure, shortened: as §2
# Cavia porcellus [28] = test: Inhibition of ovalbumin-induced lung eosinophilia in Dunkin-Hartley guinea pig at 1 umol/kg administered intratracheally 2 hrs before ovalbumin challenge; format: functional; settings: inhaled or nasal
# Procedure, shortened: as §5
# Cavia porcellus [29] = test: Inhibition of ovalbumin-induced lung eosinophilia in Dunkin-Hartley guinea pig at 0.01 to 3 umol/kg administered intratracheally 24 hrs before ovalbumin challenge; format: functional, organism-based
# Procedure, shortened: as §5
# [30] = Metabolic stability in rat plasma assessed as compound remaining at 5 uM after 1 hr by LC-MS/MS analysis; format: ADME, cell-free; settings: read-out: Stability
# Procedure, shortened: (§7)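 Compound from 5 mM DMSO stock added to plasma at 5 μM final and incubated at 37 °C up to 120 min. Aliquots taken at 0, 15, 30, 60, 90, 120 min and quenched with 2 volumes of chilled acetonitrile, then centrifuged.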
# U-937 [31] = test: Selectivity ratio of IC50 for human platelet PDE3 to IC50 for PDE4 isolated from human U937 cells; format: cell-based
# Procedure, shortened: as §1
# [32] = Metabolic stability in human lung S9 fraction assessed as compound remaining at 1 uM after 1 hr by LC-MS/MS analysis; format: ADME; settings: read-out: Stability
# Procedure, shortened: as §6
# [33] = Metabolic stability in human plasma assessed as compound remaining at 5 uM after 1 hr by LC-MS/MS analysis; format: ADME, cell-free; settings: read-out: Stability
# Procedure, shortened: as §7
# [34] = Half life in human lung slices at 1 uM after 2 hrs by LC-MS/MS analysis; format: ADME, tissue-based
# Procedure, shortened: as §4
# [35] = target: 3',5'-cyclic-AMP phosphodiesterase 4B (Homo sapiens) (UniProt Q07343); settings: Sf9
# Sequence of 3',5'-cyclic-AMP phosphodiesterase 4B (Homo sapiens) (Q07343 whole entry): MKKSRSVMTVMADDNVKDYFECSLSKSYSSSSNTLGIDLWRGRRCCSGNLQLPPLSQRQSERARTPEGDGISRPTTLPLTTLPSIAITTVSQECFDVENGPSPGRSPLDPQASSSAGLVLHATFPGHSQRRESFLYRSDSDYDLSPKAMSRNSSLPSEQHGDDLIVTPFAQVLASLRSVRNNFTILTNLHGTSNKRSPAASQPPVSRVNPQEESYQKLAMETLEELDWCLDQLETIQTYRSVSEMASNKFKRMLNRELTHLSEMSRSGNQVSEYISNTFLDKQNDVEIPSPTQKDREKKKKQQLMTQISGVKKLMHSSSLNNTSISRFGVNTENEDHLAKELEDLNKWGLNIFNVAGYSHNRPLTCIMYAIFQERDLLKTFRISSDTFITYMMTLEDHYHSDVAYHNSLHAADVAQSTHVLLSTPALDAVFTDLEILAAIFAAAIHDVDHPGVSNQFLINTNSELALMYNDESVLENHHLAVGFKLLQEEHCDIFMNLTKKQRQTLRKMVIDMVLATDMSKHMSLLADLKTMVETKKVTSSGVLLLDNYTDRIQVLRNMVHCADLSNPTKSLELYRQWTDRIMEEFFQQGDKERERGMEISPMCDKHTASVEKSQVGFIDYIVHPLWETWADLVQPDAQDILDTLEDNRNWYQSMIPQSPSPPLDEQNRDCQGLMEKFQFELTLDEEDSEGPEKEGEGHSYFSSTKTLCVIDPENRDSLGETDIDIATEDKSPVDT
# [36] = Inhibition of bovine brain PDE1; set-up: species or system Bos taurus
# Procedure, shortened: as §2
# Cavia porcellus [37] = test: Inhibition of ovalbumin-induced lung eosinophilia in Dunkin-Hartley guinea pig at 0.3 umol/kg administered intratracheally 2 hrs before ovalbumin challenge; format: functional; settings: inhaled or nasal
# Procedure, shortened: as §5
compound,measurement,setting,value
O=C(OC(Cc1c(Cl)cncc1Cl)c1ccc(OC(F)F)c(OCC2CC2)c1)c1ccc(OC(F)F)c(OCC2CC2)c1 (racemic),inhibition,[1],58%
same,inhibition,Phosphodiesterase 3 [2],18%
same,IC50,Phosphodiesterase 4 [3],3.45 nM
same,inhibition,[4],0%
CS(=O)(=O)Nc1ccc(C(=O)O[C@@H](Cc2c(Cl)c[n+]([O-])cc2Cl)c2ccc(OC(F)F)c(OCC3CC3)c2)cc1OCC1CC1,"Papp at 2 h, 10 µM",[5],< 1 ×10⁻⁶ cm/s
same,Ratio IC50,U-937 [6],> 20000
same,IC50,Phosphodiesterase 3 [7],> 1000 nM
same,"fraction unbound at 5 h, 5 µM",[8],0.008
same,half-life at 1 µM,[9],2.87 h
same,IC50,Phosphodiesterase 4 [10],0.06 nM
same,inhibition in vivo at 0.01 µmol/kg,Cavia porcellus [11],47%
same,Ratio IC50,U-937 [12],> 20000
same,half-life,[13],3.15 h
same,pIC50,[14],< 6.00
same,"fraction unbound at 5 h, 5 µM",[15],0.0002
same,T1/2,[16],> 20 h
same,logD,[17],4.48
same,Ratio IC50,U-937 [18],> 20000
same,permeability,[19],impermeable
same,inhibition in vivo at 0.1 µmol/kg,Cavia porcellus [20],66%
same,IC50,Phosphodiesterase 4 [3],0.04 nM
same,inhibition in vivo at 3 µmol/kg,Cavia porcellus [21],100%
same,Stability,[22],Stable
same,"remaining at 1 h, 1 µM",[23],88%
same,inhibition,Cavia porcellus [24],Dose-dependent effect
same,ED50,Cavia porcellus [24]; inhaled or nasal,0.016 µmol/kg
same,half-life,[25],> 4.67 h
same,Ratio IC50,U-937 [26],> 20000
same,pIC50,[27],< 6.00
same,inhibition in vivo at 1 µmol/kg,Cavia porcellus [28],83%
same,inhibition,Cavia porcellus [29],Active
same,"remaining at 1 h, 5 µM",[30],100%
same,Ratio IC50,U-937 [31],> 20000
same,"remaining at 1 h, 1 µM",[32],100%
same,"remaining at 1 h, 5 µM",[33],100%
same,half-life at 1 µM,[34],3.95 h
same,T1/2,[35],> 20 h
same,pIC50,[36],< 6.00
Cc1ccc(O)c(C(=O)N[C@H]2CC[C@@H](NC(=O)c3cc(F)cnc3Oc3ccc(F)c(F)c3)CC2)c1 [UK-500001],logD,[17],4.27
CS(=O)(=O)Nc1cccc(C(=O)O[C@@H](Cc2c(Cl)c[n+]([O-])cc2Cl)c2ccc(OC(F)F)c(OCC3CC3)c2)c1OCC1CC1,IC50,Phosphodiesterase 4 [10],1.31 nM
same,IC50,Phosphodiesterase 4 [3],0.18 nM
COc1ccc(C(=O)O[C@@H](Cc2c(Cl)c[n+]([O-])cc2Cl)c2ccc(OC(F)F)c(OCC3CC3)c2)cc1OC,IC50,Phosphodiesterase 4 [10],0.12 nM
same,IC50,Phosphodiesterase 4 [3],0.07 nM
C[C@@H]1C[C@H]2[C@@H]3C[C@H](F)C4=CC(=O)C=C[C@]4(C)[C@@]3(F)[C@@H](O)C[C@]2(C)[C@@]1(OC(=O)c1ccco1)C(=O)SCF [FLUTICASONE FUROATE],logD,[17],4.43
same,inhibition in vivo at 0.3 µmol/kg,Cavia porcellus [37],90%
CS(=O)(=O)Nc1ccc(C(=O)O[C@@H](Cc2c(Cl)c[n+]([O-])cc2Cl)c2ccc(OC(F)F)c(OCC3CC3)c2)cc1CO,IC50,Phosphodiesterase 4 [10],1.05 nM
same,IC50,Phosphodiesterase 4 [3],0.03 nM
COc1ccc(C(=O)O[C@@H](Cc2c(Cl)c[n+]([O-])cc2Cl)c2ccc(OC(F)F)c(OCC3CC3)c2)cc1NC(C)=O,IC50,Phosphodiesterase 4 [10],0.67 nM
same,IC50,Phosphodiesterase 4 [3],0.08 nM
